Reference: ChEMBL document CHEMBL4480374, “Methoxy substituted 2-benzylidene-1-indanone derivatives as A1 and/or A2A AR antagonists for the potential treatment of neurological conditions” (Medchemcomm, 2019)
pKi: −log10 of the molar value.

target: T1, Adenosine receptor A1 (Rattus norvegicus, UniProt P25099); experiment: Displacement of [3H]DPCPX from adenosine A1 receptor in rat brain membranes by radioligand competition assay; type: cell membranes; conditions: not given
T1 sequence (P25099 whole entry): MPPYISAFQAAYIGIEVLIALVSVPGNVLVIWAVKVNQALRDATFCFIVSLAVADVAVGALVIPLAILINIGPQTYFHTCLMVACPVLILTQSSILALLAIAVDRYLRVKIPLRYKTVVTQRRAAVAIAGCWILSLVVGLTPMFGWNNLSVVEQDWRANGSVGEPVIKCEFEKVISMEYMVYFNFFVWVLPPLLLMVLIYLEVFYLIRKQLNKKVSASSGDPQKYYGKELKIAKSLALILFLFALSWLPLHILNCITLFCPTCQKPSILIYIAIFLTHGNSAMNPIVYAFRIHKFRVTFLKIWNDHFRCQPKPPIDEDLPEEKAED

Row | pKi | Structure (SMILES)
1 | < 4.00 | CN(C)c1ccc(/C=C2\Cc3ccccc3C2=O)cc1
2 | 5.78 | COc1cccc2c1C/C(=C\c1ccccc1)C2=O
3 | 7.39 | COc1cccc2c1C/C(=C\c1cccc(O)c1)C2=O
4 | < 4.00 | COc1ccc2c(c1)C/C(=C\c1ccc(N(C)C)cc1)C2=O
5 | < 4.00 | COc1cccc2c1C/C(=C\c1ccc(N(C)C)cc1)C2=O
6 | < 4.00 | COc1cccc2c1C/C(=C\c1ccc(O)cc1)C2=O
7 | 5.79 | O=C1/C(=C/c2cccc(O)c2)CCc2c(O)cccc21
8 | 7.38 | COc1cccc2c1C/C(=C\c1ccc(O)c(O)c1)C2=O
9 | 6.36 | O=C1/C(=C/c2ccc(O)c(O)c2)Cc2c(O)cccc21

Further lines, the compound ahead of its results:

Row | Structure (SMILES) | pKi
10 | COc1ccc2c(c1)C/C(=C\c1ccc(O)c(O)c1)C2=O | 5.48
11 | COc1cccc2c1CCC2=O | < 4.00
12 | COc1cc(OC)c(OC)cc1/C=C1\Cc2c(OC)cccc2C1=O | < 4.00
13 | COc1cc2c(cc1OC)C(=O)/C(=C/c1ccc(O)c(O)c1)C2 | 5.37
14 | COc1ccc2c(c1)C/C(=C\c1ccccc1)C2=O | < 4.00
15 | O=C1/C(=C/c2ccc(O)c(O)c2)Cc2cc3c(cc21)OCO3 | < 4.00

target: Adenosine receptor A2a (Rattus norvegicus) (UniProt P30543); experiment: Displacement of [3H]NECA from adenosine A2A receptor in rat striatal membranes at 100 uM by radioligand competition assay relative to control; type: cell membranes; conditions: Striatum, Membrane
Sequence (P30543 whole entry): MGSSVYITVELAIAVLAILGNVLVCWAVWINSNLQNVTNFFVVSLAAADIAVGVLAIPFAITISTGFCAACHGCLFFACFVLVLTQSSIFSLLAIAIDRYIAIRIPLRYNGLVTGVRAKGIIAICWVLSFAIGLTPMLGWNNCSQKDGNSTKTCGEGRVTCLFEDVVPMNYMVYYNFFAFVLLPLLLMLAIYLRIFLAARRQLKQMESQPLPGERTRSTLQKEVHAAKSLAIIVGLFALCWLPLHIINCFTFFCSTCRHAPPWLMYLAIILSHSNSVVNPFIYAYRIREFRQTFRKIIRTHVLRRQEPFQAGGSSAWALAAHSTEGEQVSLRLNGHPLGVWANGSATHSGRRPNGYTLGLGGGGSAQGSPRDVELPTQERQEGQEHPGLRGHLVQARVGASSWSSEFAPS
Outline: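 Rat striatal membranes, [3H]NECA at 4 nM (Kd = 15.3 nM) with CPA added to minimise A1 binding. Percentage radioligand displacement recorded at the highest tested concentration, 100 μM. Nonspecific binding defined with 100 μM CPA.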

Row | inhibition [%] | Structure (SMILES)
16 | 65 | CN(C)c1ccc(/C=C2\Cc3ccccc3C2=O)cc1
17 | 62 | COc1cccc2c1C/C(=C\c1ccccc1)C2=O
18 | 47 | COc1ccc2c(c1)C/C(=C\c1ccc(N(C)C)cc1)C2=O
19 | 23 | COc1cccc2c1C/C(=C\c1ccc(N(C)C)cc1)C2=O
20 | 65 | COc1cccc2c1C/C(=C\c1ccc(O)cc1)C2=O

The next lines start with the compound.

Row | Structure (SMILES) | inhibition [%]
21 | COc1cccc2c1CCC2=O | 72
22 | COc1cc(OC)c(OC)cc1/C=C1\Cc2c(OC)cccc2C1=O | 29
23 | COc1ccc2c(c1)C/C(=C\c1ccccc1)C2=O | 82

target: T1, Adenosine receptor A1; experiment: Antagonist activity at rat adenosine A1 receptor; conditions: not given

Row | Structure (SMILES) | pKi
24 | O=C1/C(=C/c2ccc(O)c(O)c2)Oc2c1ccc(O)c2O | 5.46

target: T2, Adenosine receptor A1 (Rattus norvegicus) (UniProt P25099); experiment: Selectivity index, ratio of Ki for adenosine A1 receptor in rat brain membranes in presence of GTP to Ki for adenosine A1 receptor in rat brain membranes in absence of GTP; type: cell membranes; conditions: not given
T2 sequence (whole entry): T1 sequence (P25099 whole entry)
Outline: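 Both determined by [3H]DPCPX (0.1 nM) competition in rat whole brain membranes, nonspecific binding by 10 μM unlabelled DPCPX. A shift of about 1 is taken as antagonism.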

Row | Structure (SMILES) | Ratio Ki
25 | COc1cccc2c1C/C(=C\c1cccc(O)c1)C2=O | 1.46
26 | O=C1/C(=C/c2ccc(O)c(O)c2)Cc2c(O)cccc21 | 0.9

target: T3, Adenosine receptor A2a (Rattus norvegicus, UniProt P30543); experiment: Displacement of [3H]NECA from adenosine A2A receptor in rat striatal membranes by radioligand competition assay; type: cell membranes, Striatum, Membrane; conditions: not given
T3 sequence (P30543 whole entry): as above

Row | pKi | Structure (SMILES)
27 | < 4.00 | CN(C)c1ccc(/C=C2\Cc3ccccc3C2=O)cc1
28 | < 4.00 | COc1cccc2c1C/C(=C\c1ccccc1)C2=O
29 | 7.01 | COc1cccc2c1C/C(=C\c1cccc(O)c1)C2=O
30 | < 4.00 | COc1ccc2c(c1)C/C(=C\c1ccc(N(C)C)cc1)C2=O
31 | < 4.00 | COc1cccc2c1C/C(=C\c1ccc(N(C)C)cc1)C2=O
32 | < 4.00 | COc1cccc2c1C/C(=C\c1ccc(O)cc1)C2=O
33 | 5.26 | O=C1/C(=C/c2cccc(O)c2)CCc2c(O)cccc21
34 | 7.11 | COc1cccc2c1C/C(=C\c1ccc(O)c(O)c1)C2=O
35 | 6.04 | O=C1/C(=C/c2ccc(O)c(O)c2)Cc2c(O)cccc21

More lines, now with the values behind:

Row | Structure (SMILES) | pKi
36 | COc1ccc2c(c1)C/C(=C\c1ccc(O)c(O)c1)C2=O | 5.20
37 | COc1cccc2c1CCC2=O | < 4.00
38 | OC[C@H]1O[C@@H](n2cnc3c(NC4CCCC4)ncnc32)[C@H](O)[C@@H]1O [N6-CYCLOPENTYLADENOSINE] | 6.79
39 | COc1cc(OC)c(OC)cc1/C=C1\Cc2c(OC)cccc2C1=O | < 4.00
40 | COc1cc2c(cc1OC)C(=O)/C(=C/c1ccc(O)c(O)c1)C2 | 4.74
41 | COc1ccc2c(c1)C/C(=C\c1ccccc1)C2=O | < 4.00
42 | O=C1/C(=C/c2ccc(O)c(O)c2)Cc2cc3c(cc21)OCO3 | 5.97

target: T2, Adenosine receptor A1 (Rattus norvegicus); experiment: Displacement of [3H]DPCPX from adenosine A1 receptor in rat brain membranes at 100 uM by radioligand competition assay relative to control; type: cell membranes; conditions: not given
Outline: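 Percentage displacement of radioligand recorded at the maximum tested concentration, 100 μM. Nonspecific binding defined with 100 μM CPA.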

Row | inhibition [%] | Structure (SMILES)
43 | 51 | CN(C)c1ccc(/C=C2\Cc3ccccc3C2=O)cc1
44 | 64 | COc1ccc2c(c1)C/C(=C\c1ccc(N(C)C)cc1)C2=O
45 | 52 | COc1cccc2c1C/C(=C\c1ccc(N(C)C)cc1)C2=O
46 | 31 | COc1cccc2c1C/C(=C\c1ccc(O)cc1)C2=O

Continued, compound first:

Row | Structure (SMILES) | inhibition [%]
47 | COc1cccc2c1CCC2=O | 78
48 | COc1cc(OC)c(OC)cc1/C=C1\Cc2c(OC)cccc2C1=O | 46
49 | COc1ccc2c(c1)C/C(=C\c1ccccc1)C2=O | 42
50 | O=C1/C(=C/c2ccc(O)c(O)c2)Cc2cc3c(cc21)OCO3 | 70

target: T1, Adenosine receptor A1; experiment: Displacement of [3H]DPCPX from adenosine A1 receptor in rat brain membranes in presence of GTP by radioligand competition assay; type: cell membranes; conditions: not given

Row | Structure (SMILES) | pKi
51 | COc1cccc2c1C/C(=C\c1cccc(O)c1)C2=O | 7.22
52 | O=C1/C(=C/c2ccc(O)c(O)c2)Cc2c(O)cccc21 | 6.47

target: T3, Adenosine receptor A2a; experiment: Antagonist activity at rat adenosine A2A receptor; conditions: not given
Outline: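 Competition binding at A2A in rat striatal membranes with [3H]NECA (4 nM; Kd = 15.3 nM), with CPA present to limit [3H]NECA binding to A1. Nonspecific binding defined with 100 μM CPA (final). Ki derived from IC50 of sigmoidal dose-response curves of specific binding vs log concentration. Triplicate incubations, mean ± SEM.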

Row | Structure (SMILES) | pKi
53 | O=C1/C(=C/c2ccc(O)c(O)c2)Oc2c1ccc(O)c2O | 5.03
54 | O=C1/C(=C/c2ccc(O)cc2)Oc2cc(O)ccc21 | < 4.00

species on record: Rattus norvegicus; experiment: Selectivity index, ratio of Ki for adenosine A1 receptor in rat brain membranes to Ki for adenosine A2A receptor in rat striatal membranes; type: cell membranes; conditions: not given
Outline: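 Selectivity index calculated as the ratio A1 Ki / A2A Ki. […] A2A Ki measured by [3H]NECA (4 nM, with CPA) competition in rat striatal membranes. Ki values are triplicate means.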

Row | Ratio Ki | Structure (SMILES)
55 | 0.4 | COc1cccc2c1C/C(=C\c1cccc(O)c1)C2=O
56 | 0.5 | COc1cccc2c1C/C(=C\c1ccc(O)c(O)c1)C2=O
57 | 0.5 | O=C1/C(=C/c2ccc(O)c(O)c2)Cc2c(O)cccc21

Continued, compound first:

Row | Structure (SMILES) | Ratio Ki
58 | COc1ccc2c(c1)C/C(=C\c1ccc(O)c(O)c1)C2=O | 0.5
59 | COc1cc2c(cc1OC)C(=O)/C(=C/c1ccc(O)c(O)c1)C2 | 0.2
